Laboratory results reported in PMC5444390 (Journal of medicinal chemistry, 2016).
Each block holds one molecule with its values, some of them ahead of it.

Columns and labels:
[1] = tested on: Hsp90 client proteins (EGFR, Her2, C-Raf) and Hsp90 in A549 cells; experiment: Western blot for Hsp90 client proteins and Hsp90, A549 lysates; assay type: cell-based; settings: for Hsp90 client levels: A549, 12 or 24 h
How it was run: (§1)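 MCF7 (Advanced DMEM/F12, 2 mM L-glutamine) or A549 (F12K) cells, with 10% FBS and pen/strep at 37 °C, 5% CO2. […] M-PER lysates with protease/phosphatase inhibitors, 15 µg protein on reducing 10% gels, PVDF, HRP-chemiluminescence.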

[2] = tested on: Hsp90 client proteins (EGFR, Her2, C-Raf) and Hsp90 in MCF7 cells; experiment: Western blot for Hsp90 client proteins and Hsp90, MCF7 lysates; assay type: cell-based; settings: MCF7, 12 h
How it was run: as §1

[3] = biological target: wild type B-Raf / c-Raf heterodimer in A549 cells (Homo sapiens, UniProt P15056); experiment: Co-immunoprecipitation of B-Raf, A549 lysates; assay type: cell-based; settings: A549, 24 h, five-times IC50
[4] = tested on: MAPK pathway (EGFR, C-Raf, MEK, ERK, p-MEK, p-ERK) in A549 cells; experiment: Western blot for MAPK pathway proteins, p-MEK and p-ERK, A549 lysates; assay type: cell-based
[5] = tested on: Her3 and wild-type B-Raf in A549 cells; experiment: Western blot for Her3 and wild-type B-Raf; assay type: cell-based; settings: for Her3 and wild-type B-Raf levels, control compounds: A549, 12 and 24 h, five-times the reported IC50
How it was run: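 Cells harvested in cold PBS, lysed in M-PER with protease/phosphatase inhibitors, 15 µg protein resolved on reducing 10% gels, transferred to PVDF, immunoblotted for Her3 and B-Raf, HRP-chemiluminescent detection.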

[6] = tested on: p-Akt and total Akt in A549 cells; experiment: Western blot for p-Akt and total Akt, A549 lysates; assay type: cell-based; settings: A549, 2 to 12 h (Supplementary Figure 2)
[7] = tested on: Hsp90 luciferase refolding activity in PC3-MM2 cells; experiment: Luciferase refolding assay; assay type: cell-based; settings: 0–100 μM, 1 h
How it was run: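 Heat-denatured luciferase: luciferase-expressing PC3-MM2 cells were heated 8–12 min at 50 °C in DMEM until luminescence was 1% of initial. They were added (60,000 cells/100 µL final) to test compound, 0–100 µM, 1% DMSO final, and incubated 1 h. Luciferin/CoA/ATP reagent (tricine pH 7.8) was added and luminescence read immediately (0.5 s). Refolding was normalized to 1% DMSO = 100%. Triplicate concentrations, dose-response curves.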

[8] = tested on: A549 lung cancer cell line; experiment: Anti-proliferation; assay type: cell-based; settings: 0.15 μM versus 1.7 μM
[9] = tested on: A549 lung cancer cell line; settings: cited from earlier work
[10] = tested on: Hsp90 client proteins and Hsp90; experiment: Western blot for clients and Hsp90 with geldanamycin; assay type: cell-based; settings: Supplementary Figure 1
[11] = A549, 750 nM, 2 to 12 h, vs vehicle

wild type B-Raf / c-Raf heterodimer in A549 cells, sequence (P15056 whole entry, one chain of several): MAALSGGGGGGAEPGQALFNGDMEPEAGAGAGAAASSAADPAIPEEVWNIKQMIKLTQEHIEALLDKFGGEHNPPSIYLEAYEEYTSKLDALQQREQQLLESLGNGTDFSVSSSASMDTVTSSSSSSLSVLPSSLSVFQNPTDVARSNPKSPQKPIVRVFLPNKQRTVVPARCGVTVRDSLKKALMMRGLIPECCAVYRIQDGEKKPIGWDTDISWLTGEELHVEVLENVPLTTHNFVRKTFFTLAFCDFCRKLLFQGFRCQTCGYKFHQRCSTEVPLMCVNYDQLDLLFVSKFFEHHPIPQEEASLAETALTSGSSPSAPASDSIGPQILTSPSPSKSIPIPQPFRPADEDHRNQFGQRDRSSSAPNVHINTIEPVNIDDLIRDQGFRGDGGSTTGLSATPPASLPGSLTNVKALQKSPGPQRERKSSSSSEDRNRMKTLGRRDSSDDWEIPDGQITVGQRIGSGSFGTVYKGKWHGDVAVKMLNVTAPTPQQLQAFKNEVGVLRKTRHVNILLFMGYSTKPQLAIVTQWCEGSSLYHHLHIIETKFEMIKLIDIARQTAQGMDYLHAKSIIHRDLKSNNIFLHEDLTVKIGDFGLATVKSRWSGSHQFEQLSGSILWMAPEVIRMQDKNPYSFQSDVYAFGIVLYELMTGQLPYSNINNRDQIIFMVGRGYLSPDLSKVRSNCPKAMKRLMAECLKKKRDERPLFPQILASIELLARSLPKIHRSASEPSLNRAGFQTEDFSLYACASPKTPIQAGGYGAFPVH

SMILES: Cc1c(OC2CCN(C)CC2)ccc2cc(NC(=O)Nc3ccccc3)c(=O)oc12 [Compound 1, 1-(8-methyl-7-((1-methylpiperidin-4-yl)oxy)-2-oxo-2H-chromen-3-yl)-3-phenylurea]
Hsp90 client levels (EGFR, Her2, C-Raf) ([1]; A549, 12 h, high concentration (five-times IC50), vs vehicle): decreased levels
Hsp90 levels ([1]; A549, 12 h, low and high concentrations): comparable to vehicle
Hsp90 client levels (EGFR, Her2, C-Raf) ([2]; high concentration (five-times IC50), vs vehicle): decreased levels
Hsp90 levels ([2]; low and high concentrations): comparable to vehicle

Dimerization of wild type B-Raf and c-Raf (co-immunoprecipitation) [3]: does not result in dimerization
IC50 of 2 relative to IC50 of TAK-632 [8]: one tenth
SMILES: COc1cccc(-c2cc(NC(=O)Nc3cc4ccc(OC5CCN(C)CC5)c(C)c4oc3=O)ccc2OC)c1 [Compound 2, 1-(3′,6-dimethoxy-[1,1′-biphenyl]-3-yl)-3-(8-methyl-7-((1-methylpiperidin-4-yl)oxy)-2-oxo-2H-chromen-3-yl)urea]
EGFR and C-Raf levels [4, 11]: remained constant
Total MEK and ERK levels [4, 11]: remained constant
p-MEK levels ([4]; A549, 750 nM, 12 h): undetectable
p-MEK and p-ERK levels ([4]; A549, 12 h, high concentration (five-times IC50, 750 nM)): significantly lower levels
p-MEK and p-ERK levels ([4]; A549, 12 h, low concentration (half IC50, 70nM)): little effect
p-MEK and p-ERK levels ([4]; A549, 24 h, 750 nM): only slightly increased compared to 12 hours
Her3 and wild-type B-Raf levels ([5]; A549, 24 h, five-times IC50): comparable to vehicle
p-Akt and total Akt levels [6]: unaffected
Hsp90 client protein levels ([1]; A549, 12 h, low (half IC50) and high (five-times IC50) concentrations): unchanged
Inhibition of firefly luciferase re-maturation [7]: does not inhibit
Hsp90 client protein levels ([2]; low (half IC50) and high (five-times IC50) concentrations): unchanged

SMILES: Cc1c(OC2CCN(C)CC2)ccc2cc(NC(=O)Nc3cccc(-c4ccccc4)c3)c(=O)oc12 [Compound 3, 1-([1,1′-biphenyl]-3-yl)-3-(8-methyl-7-((1-methylpiperidin-4-yl)oxy)-2-oxo-2H-chromen-3-yl)urea]
Hsp90-dependent client protein levels ([1]; A549, 24 h, five-times IC50): decreased levels
Hsp90 levels ([1]; A549, 24 h, five-times IC50): constant levels

SMILES: COc1ccc(NC(=O)Nc2cc3ccc(OC4CCN(C)CC4)c(C)c3oc2=O)cc1-c1ccccc1 [Compound 4, 1-(6-methoxy-[1,1′-biphenyl]-3-yl)-3-(8-methyl-7-((1-methylpiperidin-4-yl)oxy)-2-oxo-2H-chromen-3-yl)urea]
p-MEK and pERK levels ([4]; A549, 12 h, five-times IC50, vs vehicle): decreased
p-MEK and p-ERK levels ([4]; A549, 24 h, five-times IC50): reestablished
Hsp90 client levels ([1]; five-times IC50): did not result in decreased client levels

SMILES: COc1cccc(-c2cccc(NC(=O)Nc3cc4ccc(OC5CCN(C)CC5)c(C)c4oc3=O)c2)c1 [Compound 5, 1-(3′-methoxy-[1,1′-biphenyl]-3-yl)-3-(8-methyl-7-((1-methylpiperidin-4-yl)oxy)-2-oxo-2H-chromen-3-yl)urea]
p-MEK levels ([4]; A549, 12 and 24 h, five-times IC50): unchanged
p-ERK levels ([4]; A549, 12 h, five-times IC50): decreased
p-ERK levels ([4]; A549, 24 h, five-times IC50): comparable to vehicle
p-MEK and p-ERK levels ([4]; A549, 24 h, five-times IC50): reestablished
Hsp90 client levels ([1]; five-times IC50): did not result in decreased client levels

SMILES: N#Cc1c(Oc2ccc(F)c(NC(=O)Cc3cccc(C(F)(F)F)c3)c2)ccc2nc(NC(=O)C3CC3)sc12 [TAK-632]
IC50 ([9]; read-out: IC50 value against A549 (reported), A549 lung cancer cell line): 1700 nM
Her3 and wild-type B-Raf levels, control compounds [5]: remained unaffected

SMILES: COC1=C2C[C@@H](C)C[C@H](OC)[C@H](O)[C@@H](C)/C=C(\C)[C@H](OC(N)=O)[C@@H](OC)/C=C\C=C(/C)C(=O)NC(=CC1=O)C2=O [geldanamycin (GDA), geldanamycin]
Hsp90 client levels [10]: decreased client levels
Cellular levels of Hsp90 ([10]; at concentrations that decreased clients): increased cellular levels of Hsp90

SMILES: CNC(=O)c1cc(Oc2ccc(NC(=O)Nc3ccc(Cl)c(C(F)(F)F)c3)cc2)ccn1 [sorafenib]
Her3 levels ([5]; A549, sorafenib at five-times the reported IC50 (14 μM), 12 and 24 h): time-dependent increase

SMILES: CCCS(=O)(=O)Nc1ccc(F)c(C(=O)c2c[nH]c3ncc(-c4ccc(Cl)cc4)cc23)c1F [vemurafenib]
Activity against the A549 cell line ([9]; A549 expresses only wild-type B-Raf): relatively inactive
Her3 and wild-type B-Raf levels, control compounds [5]: little effect
